Compound activity as filed in PubChem.
Hck Nef HTS = inhibitors of human Hck kinase activated by Nef. hit rate 0.68% among 220,000. P08631. inhibition, % at 20 µM. Recombinant Hck-YEEI plus Nef, Z-Lyte FRET kinase assay. AID 463187;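 active means Hck-Nef kinase inhibition above about 50%, limit read from the data; inactive means inhibition below that limit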;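 further: 0% = DMSO with Hck plus Nef and 100% = Hck alone without Nef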
Target sequence (P08631 whole entry, looked up): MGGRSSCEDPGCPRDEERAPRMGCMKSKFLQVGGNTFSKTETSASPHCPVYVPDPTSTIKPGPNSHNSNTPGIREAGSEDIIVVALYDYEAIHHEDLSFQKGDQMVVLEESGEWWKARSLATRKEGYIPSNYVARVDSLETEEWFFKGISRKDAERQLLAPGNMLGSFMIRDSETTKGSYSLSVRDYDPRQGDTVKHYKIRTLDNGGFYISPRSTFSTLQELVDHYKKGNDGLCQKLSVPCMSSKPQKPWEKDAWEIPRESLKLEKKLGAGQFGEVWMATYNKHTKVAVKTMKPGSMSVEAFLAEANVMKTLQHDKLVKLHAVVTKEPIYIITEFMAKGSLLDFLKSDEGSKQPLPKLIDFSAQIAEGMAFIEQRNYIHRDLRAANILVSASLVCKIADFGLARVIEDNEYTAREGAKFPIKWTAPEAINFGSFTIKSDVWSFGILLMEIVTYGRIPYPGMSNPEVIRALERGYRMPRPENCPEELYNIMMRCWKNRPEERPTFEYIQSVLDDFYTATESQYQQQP
Runt-CBFb FRET = blocks binding of human RUNX1 Runt domain to CBFb; Q01196+Q13951; Cerulean-Runt/Venus-CBFb FRET ratio 530/480, 1 h; inhibition, % at 20 µM; hit rate 0.46% among 220,000;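 active means inhibition over about 50% at 20 µM in the single-dose screen, limit read from the data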;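 further: 0% = DMSO wells and 100% = excess unlabeled CBFb competitor control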
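test system = Cerulean-Runt domain fusion protein, energy donor | probe or stimulus = Venus-CBFb binding partner, 100 nM | incubation = two 1 h room-temperature incubations shielded from light | detection = fluorescence energy transfer, 422 nm excitation, 530/480 nm emission | measure = loss of energy transfer signal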
RanGTP-Impb inh = inhibitors of RanGTP-importin-beta interaction, primary screen, biochemical, FRET, CFP-Ran, YFP-importin-beta, homogeneous; AID 2216; hit rate 1.1% among 300,000; cell-free CFP-Ran/YFP-importin-beta FRET ratio; inhibition, % (concentration not given with the values);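 active means more than half of the replicate wells show a fall in the fluorescence ratio signal beyond about 16%, limit read from the data, passing the limit was not always enough; inconclusive means exactly half of the replicate wells pass the set limit; inactive means fewer than half of replicates pass the limit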;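 further: 0% = DMSO wells and 100% = Ran loaded with GDP instead of GTP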
Runt-SMMHC FRET = Runt domain-CBFb-SMMHC interaction inhibition; inhibition, % at 20 µM; Cerulean-Runt/Venus-CBFb-SMMHC FRET ratio 530/480, 1 h; AID 1434; Q01196+Q13951; hit rate 0.74% among 220,000;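 active means mean inhibition across duplicate retests at 20 µM reaching about 50%, limit read from the data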;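 further: 0% = DMSO wells and 100% = wells with excess untagged CBFb-SMMHC; inhibitors lower the FRET ratio by blocking Runt binding to CBFb-SMMHC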
Hck-Nef confirm = Hck-Nef kinase inhibition, confirmation | shares compounds with Hck Nef HTS | Recombinant Hck-YEEI:Nef, Z-Lyte FRET kinase assay | calls only at 10 µM | hit rate 28% among 1,300 | AID 463188;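 active means average inhibition of at least 50%, with Z-scores no higher than 3 in both the phospho-tyrosine peptide and fluorescence counterscreens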
Active calls of the source: *; i = inactive; ? = inconclusive; nt = no result given; + = active, no number. In the library only some 1.7% were active in any assay of this set; here they are far more common.

SMILES	Hck Nef HTS	Runt-CBFb FRET	RanGTP-Impb inh	Runt-SMMHC FRET	Hck-Nef confirm
O=C(CCc1ccc(O)cc1)N/N=C/c1coc2ccccc2c1=O	66.7*	-0.1	2.3	2.8	+
CCN(C(=O)CSc1nc2ccccc2o1)c1c(N)n(Cc2ccccc2)c(=O)[nH]c1=O	nt	nt	1.5	nt	nt
CCCCNc1nc(Nc2ccc(C)c(Cl)c2)c2cnn(C)c2n1	nt	nt	4.7	nt	nt
O=C(CSCc1cc(=O)n2nc(C3CC3)sc2n1)Nc1ccccc1Cl	nt	nt	-0.2	nt	nt
Cc1ccc(/C=N/Nc2ncnc3nc[nH]c23)cc1	93.3*	1.1	-1.3	1.3	+
CCN(CC)c1ccc(NC(=O)Cn2c(C(C)NC(=O)c3ccc(C)cc3)nc3ccccc32)cc1 (centres undefined)	82.5*	3.8	-0.5	3.1	+
CCCn1nc(NC(=O)c2ccco2)c2cc3ccccc3nc21	20.5	15.3	45.9*	58.4	nt
c1ccc(COc2ccc(Nc3ncnc4nc[nH]c34)cc2)cc1	68.5*	0.2	-2.4	-3.0	+
O=C(CSc1nnc(CNC(=O)c2ccco2)o1)Nc1ccccc1	14.7	0.9	0.8	-2.0	nt
CCNc1c(NS(=O)(=O)c2ccc([N+](=O)[O-])cc2)c(=O)oc2ccccc12	nt	nt	0.9	nt	nt
CCOc1ccc(S(=O)(=O)N2CCC(C(=O)NCc3ccncc3)CC2)cc1	nt	nt	0.3	nt	nt
CC1=C(C#N)C(=O)NC(=O)/C1=C\c1ccc(-c2cc(C)c(C)cc2[N+](=O)[O-])o1	90.8*	30.8	-0.5	11.1	+
O=C(Nc1ccc(-c2nc3ccccc3o2)cc1)c1ccc2c(c1)OCO2	1.3	1.4	0.5	-0.5	nt
O=C(C[n+]1ccn(CCCNP2(=O)C=C(c3ccccc3)OC(c3ccccc3)=C2)c1)c1cccs1	22.0	-1.7	-1.8	1.2	nt
CS(=O)(=O)N(CC(=O)N/N=C/c1ccc(OCC(=O)N2CCOCC2)cc1)c1ccccc1Cl	128.9*	-2.0	-4.7	0.4	i
N#C/C(=C\c1ccc(OC(=O)c2cccs2)cc1)c1nc2ccccc2[nH]1	56.8*	-0.2	5.5	-25.1	+
COc1ccc([N+](=O)[O-])cc1NC(=O)CSc1ccc2ccccc2c1	-1.1	-0.8	2.1	1.9	nt
CCOc1cc(/C=N/NC(=O)C(N)=O)cc(Br)c1O	8.8	5.0	0.1	1.5	nt
CCN(CC)c1ccc(/C=C2/C(=O)c3ccc(C(=O)O)cc3C2=O)cc1	55.4*	-30.6	nt	-92.1	i
COC(=O)C1=C(C)N=C2SC(C#N)=C(N)N2C1c1ccc(OCc2ccccc2)cc1 (centres undefined)	-1.6	-20.5	24.6*	10.9	nt
O=C(N=Nc1c(O)[nH]c2ccccc12)c1ccc(CN2CCOCC2)cc1	94.5*	1.1	-2.6	3.0	+
COc1ccccc1N1CCN(S(=O)(=O)c2c(C)[nH]c(C)c2C(=O)N2CCCCC2)CC1	nt	nt	23.0*	nt	nt
O=C(CNc1cccc(C(F)(F)F)c1)N/N=C/c1ccccc1C(=O)O	4.8	-0.7	-0.3	2.6	nt
CC(=O)Nc1ccc(N=Cc2c(O)c(C(=O)Nc3ccccc3)cc3ccccc23)cc1	68.9*	-51.5	4.4	-70.3	i
N#Cc1c(NC(=O)CSc2nc3ccccc3s2)sc2c1CCCC2	0.2	1.3	0.3	-0.8	nt
SMILES	Hck Nef HTS	Runt-CBFb FRET	RanGTP-Impb inh	Runt-SMMHC FRET	Hck-Nef confirm
COc1cc(-c2cc(=O)c3c(O)c(OC)c(OC)c(O)c3o2)ccc1O	67.3*	44.3	-1.0	25.3	+
Cc1ccc(Cn2ccc(NC(=O)c3cc4nc(-c5ccco5)cc(C(F)(F)F)n4n3)n2)cc1	1.9	nt	4.0	-21.1	nt
O=C(Cc1ccc(F)cc1)OCC(=O)N1CCN(S(=O)(=O)c2ccc(Cl)cc2)CC1	nt	nt	5.1	nt	nt
CCN(CC(=O)NC(=O)NC1CCCC1)Cc1ccccc1	nt	nt	-0.1	nt	nt
O=C(NCc1ccccc1)C12CC3CC(CC(C3)C1)C2	0.7	0.1	-4.5	-1.7	nt
Cc1csc2c(=O)sc(NC(=O)c3ccc(F)cc3)nc12	22.4	8.8	-4.1	20.7	nt
COc1ccc(C(=O)c2sc3nc(-c4ccccc4)ccc3c2N)cc1	-8.6	-77.8	nt	-21.5	nt
O=C(O)COc1ccccc1/C=N/Nc1ccc(S(=O)(=O)Nc2ccc(Cl)cc2)cc1[N+](=O)[O-]	104.3*	-10.6	-0.4	-16.7	i
COCCCn1c(C(=O)NCCN2CCOCC2)cc2c(=O)n3ccccc3nc21	nt	nt	5.8	nt	nt
